Laboratory results from the EternaBench riboswitch data.

System: MS2 coat protein
Assay: apparent Kd, MS2 coat protein; higher = weaker binding; RNA-MaP array; FMN 200 µM where present
In short: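 Designs were transcribed by stalled E. coli RNA polymerase on Illumina sequencing-chip clusters. They were titrated with SNAP-549-labelled MS2 coat protein from 0.7 or 1.5 nM, doubling to 3 µM, without and then with constant ligand. Buffer: 100 mM Tris-HCl pH 7.5, 80 mM KCl, 4 mM MgCl2, BSA, DTT, yeast tRNA, Tween-20. Green signal was normalised to red-channel RNA signal and control-cluster median Fmax. Apparent Kd is the median of filtered per-cluster binding-curve fits.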

[1] = designed as: ON switch for flavin mononucleotide, no ligand
[2] = ligand present: flavin mononucleotide, designed as: ON switch for flavin mononucleotide
[3] = designed as: OFF switch for flavin mononucleotide, no ligand
[4] = ligand present: flavin mononucleotide, designed as: OFF switch for flavin mononucleotide

Sequence | apparent Kd [1] [µM] | apparent Kd [2] [µM] | apparent Kd [3] [µM] | apparent Kd [4] [µM]
GCAGCACAGUUUUACAUGAGGAUCACCCAUGUCUAUUGAGAUGAGGAUAUGCAUCGAAUGAAGUUGCAGAAGGCAUUGUGCUGC | 0.0112 | 0.00646 | – | –
UUUGUCUGUGUGAGGAUAUACUUGUUUGGGUUUUUGUAGAAGGCACAUGAGGAUCACCCAUGUAUUUUGUCGUG | – | – | 0.0436 | 0.0616
ACAUUGAUUGUGAGGAUAUCGAUGUGAUGGUAUGUCGAGAAGGCACAUGAGGAUCACCCAUGUGGGUGUGGGCA | – | – | 0.259 | 0.292
CUAAAUCAUGUAGGAUAUGCAUGGCGAAGCUACGCAGAAGGACAUGAGGAUCACCCAUGUCAGUACGUCUGCGUACAGACGUUG | – | – | 0.0143 | 0.0191
UACUACGCAGGAUAUACAUGAGGAUCACCCAUGUGUCUGCGAUAGGCACGUGAAAUCCGUAGAAGGGUGUAGAU | – | – | 0.042 | 0.109
AGGCCGCUACGCCGGCUUCACGCACAGGAUAUGCAGUUACAUGAGGAUCACCCAUGUGGCCAUGUGCAGAAGGGUGGUUCGCGA | 0.0395 | 0.0186 | – | –
CUUUUGUGAGGAUAUUAGUAGUAGAUAGUUGGUGGUGUUGCUGAGAAGGCACAUGAGGAUCACCCAUGUACAAC | – | – | 0.344 | 0.335
AAAACGUGAGGAUAUGCACCAACCAAGGUUUUUCGGGUACGACAUGAGGAUCACCCAUGUAGAAGGCACGAAAA | – | – | 0.0162 | 0.0129
ACGUCUUAGUAGAAGGGACUUCGGCUGGUAAGCAUCAUCUCCUUCUCACAUGAGGAUCACCCAUGUCAGGAUAUACUAAGAGUC | – | – | 0.00724 | 0.00735
CGGCGGAAAGGAUAUGCAUUAAUAUCCAAAUGUGGGCCACGACAUGAGGAUCACCCAUGUAGAAGGUUCAGCCG | – | – | 0.0153 | 0.0139
CGUUGAUGAGGAUAUCGAUGUUAGUACAUGAGGAUCACCCAUGUUAUCCAAGUGUCGUUUCGAGAAGGUAUUGGAC | – | – | 0.216 | 0.348
UUGCGGUAGGAGAAGGACAGAGGCGGAAACACAAACAUGAGGAUCACCCAUGUAGGAUAUCCUACCUAACGCGGAUACCUCCAG | – | – | 0.014 | 0.0396
GGAAAAUUGAUCCCUUUUUAUUACAUGAGGAUCACCCAUGUGCAGGAUAUCGAUUAUUAUAGUUUCGAGAAGGGCAAGAAUUGU | – | – | 0.0403 | 0.276
GUAGCAUACCGAGGAUAUUCAUAUAAUAAGUAAACAUGAGGAUCACCCAUGUAGCGAAAGCCUUGGGAGAAGGCGGAAUGCUAC | 0.346 | 0.052 | – | –
GCUACGUCAGGAUAUCUGAUGUCUAACUUCGGUUAGACAUCAGAGAAGGGACAUGAGGAUCACCCAUGUAGCAA | – | – | 0.0935 | 0.122
CGGUACUGAGGAUAUACAUGAGGAUCACCCAUGUGUUCUAGCUAGCGUACUGGCUAUUGUAGAAGGCGGUGCUG | – | – | 0.0175 | 0.0998
CUAUUAUGUGUAGGAUAUGCAUAUUAUUAUUAUGCAGAAGGACAUGAGGAUCACCCAUGUAUAUUAUUAUUAUAUAUUAUAUAU | – | – | 0.0107 | 0.0116
AAAAGUUAAGGAUAUACAGGGAGCCGCGGCGACUCGCCGCAACAUGAGGAUCACCCAUGUAGAAGGUAGCCAAA | – | – | 0.0276 | 0.0628
AUCAGCUCGUCAGGAUAUACGUCACUGCGUCAGCAGUGUGGUAAGAUCACAUGAGGAUCACCCAUGUAGAAGGGACAAGCUGAU | – | – | 0.0131 | 0.27
UGACUAGCAAUGUAUCGAAAGAUCACAUGAGGAUCACCCAUGUAGGAUAUGAGCAGAAAAUCUGCUCAGAAGGACAUGCUAGUC | – | – | 0.00588 | 0.00604
UAUUGAUAAUAUCUUCACAUGAGGAUCACCCAUGUCGCUCGACAGGAUAUAUUUUAUUUGUUUAAGUAGAAGGGUCGCAGAUUU | 0.165 | 0.142 | – | –
GGUGCUAUGUAGAAGGCAGAUCUGAUUCAGAUCUGAGGAUAUACAUGAGGAUCACCCAUGUUAUGCACCAGCACGAGAGUGCAU | – | – | 0.0135 | 0.0351
GCAUGACAAAGUCAUGCAAUACGAACAUGAGGAUCACCCAUGUAGGAUAUGCUACUCAAAGAGUAGCAGAAGGACAUGUGUCUU | – | – | 0.0332 | 0.182
AGCGGCGCGGGCCACCGCAGAACCAGAAGGACAUGAGGAUCACCCAUGUAACAGAACAGGGCGGUGUAGGAUAUGGCAGGCUCG | – | – | 0.0251 | 0.0462

Sequence | apparent Kd [1] [µM] | apparent Kd [2] [µM] | apparent Kd [3] [µM] | apparent Kd [4] [µM]
AGUGACUACGUAGGAUAUUAAAUCAUGUACUACAUGAGGAUCACCCAUGUUAAUUUAACAUCAGCUGAGAAGGACGUGGUCACA | 0.0206 | 0.0116 | – | –
GUAGCAAUCGGAGGAUAUGGGUUGAUAACAUGAGGAUCACCCAUGUUAAUACUAGAAGGCCGAUUGCUACAAGAGCGAAAGCUC | 0.0314 | 0.00639 | – | –
AAAAGACAUGAGGAUCACCCAUGUCAAGACAUAGGAGGAUAUGUCUGGAAAAAAGACUGGACAGAAGGCCUUUGUC | 0.0199 | 0.0174 | – | –
GUAGCUAUCGGAGGAUAUUCAUACCGGAUACGGACAUGAGGAUCACCCAUGUCGCGAAAGCGUUGGGAGAAGGCCGAUAGCUAC | 0.0892 | 0.0204 | – | –
AUUUGACACGUAGGAUAUCGCUUAAAUUUAACACGAGAAGGACGAACAUGAGGAUCACCCAUGUAUCAUGGUGUAGAUAAUUUG | – | – | 0.0545 | 0.216
GUCUGAUUGUAGAAGGUACUUAAUACUCAUGUAACAUGAGGAUCACCCAUGUAUCAACAAUAUUGUAAGGAUAUACAUAUCUCA | 0.478 | 0.258 | – | –
GUAGCUAUCGGAGGAUAUUCCUUGCGGAAACGCACAUGAGGAUCACCCAUGUAAAUAAAUAAUUGGGAGAAGGCCGAUAGCUAC | 0.045 | 0.0149 | – | –
ACGGCCUUACAUGAGGAUCACCCAUGUGAGUAUGGAGUUACACAGGAUAUCCGCGUGGCAGGCAAGGAGAAGGGUGUAUUAGGA | 0.0701 | 0.0219 | – | –
GGAAAACAUGAGGAUCACCCAUGUGAGGAUAUCGAUGUCCAAAGAAAAGUGCGGGACUCGAGAAGGCACUUGGA | – | – | 0.0529 | 0.0337
AAAAUGUGAGGAUAUGCGAAGGCGUCUGAUAGACGAGGCUAGCAGAAGGCACAUGAGGAUCACCCAUGUCCAAA | – | – | 0.0403 | 0.0603
AGUGAAUGUACAGGAUAUGCUGGACUUUGUCCAGCAGAAGGGUAUUAACAUGAGGAUCACCCAUGUUCAUUCACCAAAUUUAAU | 0.0388 | 0.0083 | – | –
UUGAAUUGAAACAUGAGGAUCACCCAUGUGUCAUAAUUGACAUAGGAUAUGUUUAUACUUUUAAAAUAGAAGGAUGACGAUACU | 0.0138 | 0.0118 | – | –
GCGUGGUUCUAGAAGGUGCUAGCGAUAAGCUAGCAAGGAUAUAGACAUGAGGAUCACCCAUGUCUUAAAGAAAUGGACACACGC | – | – | 0.00504 | 0.00555
GUCUGGCUAGGAUAUACAUAGUCCACGAGUCGGUUGCCCUGACAUGAGGAUCACCCAUGUAGAAGGAGCGAGAA | – | – | 0.0194 | 0.0186
AAGGAGUUAGGAUAUGCUGCUCGUCACUUGCGUGAUGAGUAGCAGAAGGAACAUGAGGAUCACCCAUGUAAAGA | – | – | 0.0302 | 0.0242
AGCGGCCGAGGAUAUACAAUCCUCCUGGCAGCCUGUCUGCCACAUGAGGAUCACCCAUGUAGAAGGCGGACCGC | – | – | 0.167 | 0.0383
CAGUACUGAGGAUAUACAUGAGGAUCACCCAUGUGUUCCAGCUAGGAAACUAGCAAAAUUAGAAGGCAGUACUG | – | – | 0.0117 | 0.0207
AAUAUGUGAGGAUAUAUCCACCGCGUAGGCUCGCGGUGACAAUAGAAGGUACAUGAGGAUCACCCAUGUAGGGA | – | – | 0.0677 | 0.0369
ACACAUGAGGAUCACCCAUGUAGCUGGCGUCUGCACCAGCCACAGGAUAUACGGCAACACAAACCGUAGAAGGGUGAUAAACAC | 0.0563 | 0.0273 | – | –
GGUUCUCAAAGAGAACCAUAACGAACAUGAGGAUCACCCAUGUAGGAUAUGCUACUCAAAGAGUAGCAGAAGGACAUGUGCCUU | – | – | 0.0306 | 0.265
ACGGAACAUGAGGAUCACCCAUGUAUCUGAGAUAUGGUCUCACAGGAUAUUCAGAGUUGCCAAUCGGAGAAGGGUGACACCAGA | 0.0785 | 0.0435 | – | –
UGUCGGAGCAGAGGAUAUUACAUGAGGAUCACCCAUGUAUGAACCAAUCGCUGGAAACAGCAAUGUAAGAAGGCUGCUCCGACA | – | – | 0.0103 | 0.0737
CGCUACAGCCAGAAGGACAUGAGGAUCACCCAUGUAGGAUAUGGGAGACGCAGUCCAGUGUAGAGAAACUACGCUACUGUAGCG | 0.504 | 0.216 | – | –
AUAUAUAUAUCAGGAUAUGGACAGGCCUGUUCGUAUUAAGACAUUAACAUGAGGAUCACCCAUGUCCAGAAGGGAUAUAUAUAU | – | – | 0.109 | 0.0869
